Experimental data as given in ChEMBL document CHEMBL1123783, “Synthesis and anticonvulsant activity of analogues of 4-amino-N-(1-phenylethyl)benzamide” (J Med Chem, 1987).

What was measured:
Mus musculus [1] = test: Compound was evaluated for toxicity by rotarod assay method after 4 hr; E indicates no activity at 30 mg/kg.; format: organism-based; design: dose 30 mg/kg; conditions: in vivo
In short: (§1)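 Male Carworth Farms number-one mice received test compound intraperitoneally in 30% polyethylene glycol 400 at 30, 100 and 300 mg/kg, with 600 mg/kg in some cases. Neurological deficit was read at 30 min or 4 h after dosing on a 1-in.-diameter knurled plastic rod turning at 6 rpm. Toxicity was scored as failure to stay on the rod for 1 min.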

Mus musculus [2] = test: Compound was evaluated for anticonvulsant activity against maximal electric shock (MES) induced convulsions after 4 hr; E indicates no activity at 30 mg/kg.; format: functional, organism-based; design: dose 30 mg/kg
[3] = Protective index is the ratio of TD50 to ED50; format: ADME; conditions: for selectivity ratio: read-out: Protective index
In short: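 Protective index was calculated as rotorod TD50 divided by anti-MES ED50. Both were graphical median doses from ip dosing in 30% PEG 400 in male Carworth Farms mice.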

Mus musculus [4] = species on record: Mus musculus; test: Compound was evaluated for anticonvulsant activity against maximal electric shock induced seizures; format: functional
In short: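 Male Carworth Farms number-one mice received the compound ip in 30% polyethylene glycol 400 before maximal electroshock testing, at several dose levels. The median effective dose (ED50) was obtained by the graphical method.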

[5] = Compound was evaluated for anticonvulsant activity by rotarod procedure; format: ADME, organism-based; conditions: mouse, in vivo
In short: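 Male Carworth Farms mice were dosed ip in 30% PEG 400 and then placed on a knurled plastic rod 1 in. in diameter, rotating at 6 rpm. Neurotoxicity was failure to stay on the rod for 1 min. TD50 was derived graphically.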

Mus musculus [6] = test: Compound was evaluated for toxicity by rotarod assay method after 30 minutes at a dose of 100 mg/kg; format: organism-based; design: dose 100 mg/kg; conditions: in vivo, 0.5 h; in short: as §1
Mus musculus [7] = test: Compound was evaluated for anticonvulsant activity against maximal electric shock (MES) induced convulsions after 30 minutes at a dose of 30 mg/kg; format: functional
Mus musculus [8] = test: Compound was evaluated for anticonvulsant activity against subcutaneous pentylenetetrazole-induced convulsions after 4 hr; E indicates no activity at 30 mg/kg.; format: functional, organism-based; design: dose 30 mg/kg
In short: (§2)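 Male Carworth Farms number-one mice were dosed ip in 30% PEG 400, at 30, 100 or 300 mg/kg (sometimes 600 mg/kg). Pentylenetetrazole, 85 mg/kg as a 0.5% solution, was injected subcutaneously in the posterior midline. Protection meant no episode of clonic spasms lasting at least 5 s during a 30-min observation period.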

Mus musculus [9] = test: Compound was evaluated for anticonvulsant activity against subcutaneous pentylenetetrazole-induced convulsions after 30 minutes; E indicates no activity at 30 mg/kg.; format: functional, organism-based; design: dose 30 mg/kg; in short: as §2
Mus musculus [10] = test: Compound was evaluated for toxicity by rotarod assay method after 4 hr; C indicates no activity at 300 mg/kg.; format: organism-based; design: dose 300 mg/kg; conditions: in vivo; in short: as §1
Mus musculus [11] = test: Compound was evaluated for anticonvulsant activity against maximal electric shock (MES) induced convulsions after 4 hr at a dose of 300 mg/kg; format: functional
Mus musculus [12] = test: Compound was evaluated for toxicity by rotarod assay method after 30 minutes; C indicates no activity at 300 mg/kg.; format: organism-based; design: dose 300 mg/kg; conditions: in vivo, 0.5 h; in short: as §1
Mus musculus [13] = test: Compound was evaluated for anticonvulsant activity against subcutaneous pentylenetetrazole-induced convulsions after 4 hr at a dose of 300 mg/kg; format: functional; in short: as §2
Mus musculus [14] = test: Compound was evaluated for anticonvulsant activity against subcutaneous pentylenetetrazole-induced convulsions after 30 minutes at a dose of 300 mg/kg; format: functional; in short: as §2
Mus musculus [15] = test: Compound was evaluated for anticonvulsant activity against maximal electric shock (MES) induced convulsions after 30 minutes at a dose of 100 mg/kg; format: functional
Mus musculus [16] = test: Compound was evaluated for anticonvulsant activity against maximal electric shock (MES) induced convulsions after 30 minutes at a dose of 300 mg/kg; format: functional
Mus musculus [17] = test: Compound was evaluated for anticonvulsant activity against maximal electric shock (MES) induced convulsions after 4 hr; C indicates no activity at 300 mg/kg.; format: functional, organism-based; design: dose 300 mg/kg
Mus musculus [18] = test: Compound was evaluated for anticonvulsant activity against subcutaneous pentylenetetrazole-induced convulsions after 4 hr; C is inactive at 300 mg/kg.; format: functional, organism-based; design: dose 300 mg/kg; in short: as §2
Mus musculus [19] = test: Compound was evaluated for anticonvulsant activity against maximal electric shock (MES) induced convulsions after 30 minutes;C is inactive at 300 mg/kg.; format: functional, organism-based; design: dose 300 mg/kg
Mus musculus [20] = test: Compound was evaluated for toxicity by rotarod assay method after 4 hr; C is inactive at 300 mg/kg.; format: organism-based; design: dose 300 mg/kg; conditions: in vivo; in short: as §1
Mus musculus [21] = test: Compound was evaluated for toxicity by rotarod assay method after 30 minutes; C is inactive at 300 mg/kg.; format: organism-based; design: dose 300 mg/kg; conditions: in vivo, 0.5 h; in short: as §1
Mus musculus [22] = test: Compound was evaluated for anticonvulsant activity against maximal electric shock (MES) induced convulsions after 4 hr; C is inactive at 300 mg/kg.; format: functional, organism-based; design: dose 300 mg/kg
Mus musculus [23] = test: Compound was evaluated for anticonvulsant activity against subcutaneous pentylenetetrazole-induced convulsions after 30 minutes;C is inactive at 300 mg/kg.; format: functional, organism-based; design: dose 300 mg/kg; in short: as §2
Mus musculus [24] = test: Compound was evaluated for anticonvulsant activity against maximal electric shock (MES) induced convulsions after 4 hr at a dose of 100 mg/kg; format: functional
Mus musculus [25] = test: Compound was evaluated for anticonvulsant activity against subcutaneous pentylenetetrazole-induced convulsions after 30 minutes;C indicates no activity at 300 mg/kg.; format: functional, organism-based; design: dose 300 mg/kg; in short: as §2
Mus musculus [26] = test: Compound was evaluated for anticonvulsant activity against subcutaneous pentylenetetrazole-induced convulsions after 4 hr; C indicates no activity at 300 mg/kg.; format: functional, organism-based; design: dose 300 mg/kg; in short: as §2
Mus musculus [27] = test: Compound was evaluated for toxicity by rotarod assay method after 4 hr at a dose of 300 mg/kg; format: organism-based; design: dose 300 mg/kg; conditions: in vivo; in short: as §1
Mus musculus [28] = test: Compound was evaluated for toxicity by rotarod assay method after 30 minutes at a dose of 300 mg/kg; format: organism-based; design: dose 300 mg/kg; conditions: in vivo, 0.5 h; in short: as §1
Mus musculus [29] = test: Compound was evaluated for anticonvulsant activity against subcutaneous pentylenetetrazole-induced convulsions; format: functional; conditions: sc; in short: as §2
Mus musculus [30] = test: Compound was evaluated for anticonvulsant activity against subcutaneous pentylenetetrazole-induced convulsions after 30 minutes; C indicates no activity at 300 mg/kg.; format: functional, organism-based; design: dose 300 mg/kg; in short: as §2

Compound | selectivity ratio [3] | ED50 (Mus musculus [4]) [mg/kg] | TD50 [5] [mg/kg] | Toxicity (Mus musculus [10]) | Activity (Mus musculus [11]) | Toxicity (Mus musculus [12]) | Activity (Mus musculus [14]) | Activity (Mus musculus [15]) | Activity (Mus musculus [18]) | Activity (Mus musculus [19]) | Toxicity (Mus musculus [20]) | Toxicity (Mus musculus [21]) | Activity (Mus musculus [22]) | Activity (Mus musculus [23]) | Activity (Mus musculus [26]) | Protective index [3] | ED50 (Mus musculus [29]) [mg/kg] | other results
CC(NC(=O)c1ccc(CN(C)C)cc1)c1ccccc1 (configuration not stated) | 2.63 | 13 | 34.3 |  |  |  |  |  |  |  |  |  |  |  |  |  |  | Toxicity (Mus musculus [1]): No activity at 30 mg/kg; Activity (Mus musculus [2]): No activity at 30 mg/kg; Toxicity (Mus musculus [6]): 3; Activity (Mus musculus [7]): 4; Activity (Mus musculus [8]): No activity at 30 mg/kg; Activity (Mus musculus [9]): No activity at 30 mg/kg
CNc1ccc(C(=O)NC(C)c2ccccc2)cc1 (configuration not stated) |  |  |  | No activity at 300 mg/kg | 2 | No activity at 300 mg/kg | 2 | 3 |  |  |  |  |  |  |  |  |  | Activity (Mus musculus [13]): 2
CC(NC(=O)c1ccc(N)cc1)c1ccc(Cl)cc1 (configuration not stated) |  |  |  | No activity at 300 mg/kg |  | No activity at 300 mg/kg | 2 |  |  |  |  |  |  |  |  |  |  | Activity (Mus musculus [16]): 2; Activity (Mus musculus [17]): No activity at 300 mg/kg; Activity (Mus musculus [13]): 2
Cc1ccc(C(C)NC(=O)c2ccc(N)cc2)cc1 (configuration not stated) |  |  |  |  |  |  |  |  | No activity at 300 mg/kg | No activity at 300 mg/kg | No activity at 300 mg/kg | No activity at 300 mg/kg | No activity at 300 mg/kg | No activity at 300 mg/kg |  |  |  | 
CN(C)c1ccc(C(=O)NCCc2ccccc2)cc1 |  |  |  |  |  |  |  |  | No activity at 300 mg/kg | No activity at 300 mg/kg | No activity at 300 mg/kg | No activity at 300 mg/kg | No activity at 300 mg/kg | No activity at 300 mg/kg |  |  |  | 
CN(C)c1ccc(C(=O)Nc2ccccc2)cc1 |  |  |  |  |  |  |  |  | No activity at 300 mg/kg | No activity at 300 mg/kg | No activity at 300 mg/kg | No activity at 300 mg/kg | No activity at 300 mg/kg | No activity at 300 mg/kg |  |  |  | 
CC(NC(=O)c1ccc(N)cc1)c1ccc(F)cc1 (configuration not stated) |  |  |  |  |  | No activity at 300 mg/kg |  |  |  |  |  |  |  |  | No activity at 300 mg/kg |  |  | Activity (Mus musculus [24]): 3; Activity (Mus musculus [25]): No activity at 300 mg/kg; Activity (Mus musculus [16]): 2; Toxicity (Mus musculus [27]): 2
CCCCC(NC(=O)c1ccc(N)cc1)c1ccccc1 (configuration not stated) |  | 73.7 | 332 | No activity at 300 mg/kg | 2 |  | 2 | 3 |  |  |  |  |  |  | No activity at 300 mg/kg | 2.06 | 161 | Toxicity (Mus musculus [28]): 2
CCCC(NC(=O)c1ccc(N)cc1)c1ccccc1 (configuration not stated) | 4.03 | 93.9 | 378 | No activity at 300 mg/kg | 2 | No activity at 300 mg/kg |  | 3 |  |  |  |  |  |  | No activity at 300 mg/kg | 4.8 | 78.8 | Activity (Mus musculus [30]): No activity at 300 mg/kg
CC(NC(=O)c1ccccc1)c1ccc(N)cc1 (configuration not stated) | 2.79 | 68.2 | 190 | No activity at 300 mg/kg | 2 |  | 2 | 3 |  |  |  |  |  |  | No activity at 300 mg/kg | 1.51 | 126 | Toxicity (Mus musculus [28]): 2
